Tests used:
MS2 coat protein [1] = test: apparent Kd, MS2 coat protein; higher = weaker binding; RNA-MaP array; theophylline 2 mM where present
In short: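 Designs were transcribed by stalled E. coli RNA polymerase on Illumina sequencing-chip clusters. They were titrated with SNAP-549-labelled MS2 coat protein from 0.7 or 1.5 nM, doubling to 3 µM, in 100 mM Tris-HCl pH 7.5, 80 mM KCl, 4 mM MgCl2, BSA, DTT, yeast tRNA and Tween-20, without and then with constant ligand. The apparent Kd is the median of filtered per-cluster fits after normalisation of green signal to red-channel RNA signal and control-cluster median Fmax.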

MS2 coat protein [2] = test: apparent Kd, MS2 coat protein; higher = weaker binding; RNA-MaP array
In short: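 Sequenced DNA templates on an Illumina sequencing chip were transcribed into the designed RNAs. These were incubated at room temperature in Tris-HCl pH 7.5 buffer containing KCl, MgCl2, BSA, DTT, tRNA and Tween20 with fluorescently labeled MS2 coat protein at 1.5 nM to 3 μM, with or without input ligand. Apparent Kd is the median of binding-curve fits per cluster, and designs with fewer than 10 clusters measured were excluded.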

[3] = designed as: ON switch for theophylline, no ligand
[4] = ligand present: theophylline, designed as: ON switch for theophylline
[5] = designed as: OFF switch for theophylline, no ligand
[6] = ligand present: theophylline, designed as: OFF switch for theophylline
[7] = designed as: OFF switch for flavin mononucleotide, no ligand
[8] = ligand present: flavin mononucleotide, designed as: OFF switch for flavin mononucleotide

| Sequence | apparent Kd (MS2 coat protein [1]; [3]) | apparent Kd (MS2 coat protein [1]; [4]) | apparent Kd (MS2 coat protein [1]; [5]) | apparent Kd (MS2 coat protein [1]; [6]) | also measured |
| --- | --- | --- | --- | --- | --- |
| AACAUCUGGCGUGAUACCAGCCACAUGAGGAUCACCCAUGUCAACACUCGCAAUUGCGACGGCCCUUGGCAGCACGCAUCCUCAG | 64 nM | 12.1 nM |  |  |  |
| AACAUGAGGAUUGAUACCAGUCCAUGAGGAUCACAUGAGGAUCACCCAUGUGGAACAUGAGGCCCUUGGCAGCAGUACAACAUGA | 15.6 nM | 11 nM |  |  |  |
| AACCGAGGCUAUCCACAAAGAAAAUGUGAUACCAGAAUAAUUUUAUUCCCUUGGCAGCAUGACAUGAGGAUCACCCAUGUGUCUU | 32.3 nM | 35.6 nM |  |  |  |
| AACCGAGGCUAUCCUCUCCGCCUAUGUGAUACCAGAAUAAUUUUAUUCCCUUGGCAGCAUGACAUGAGGAUCACCCAUGUCUCUU | 17.6 nM | 20.3 nM |  |  |  |
| AAGGUGAUCCGUGAUACCAGCUCAACAUGAGGAUCACCCAUGUAACGGACGAAAGUCCGGAGCCCUUGGCAGCACGGUAAUAAUA | 11.2 nM | 11.4 nM |  |  |  |
| ACAUGAGGAUCACCCAUGUAAAUCCUCGAUACCAGCCAAAGGAGAGGCCCUUGGCAGCGGAAAGGCCGGGUAUAAAUGUCCGGCC | 134 nM | 126 nM |  |  |  |
| ACAUGAGGAUCACCCAUGUCAGGGCACGAUACCAGCUGAUCCGAUGGCCCUUGGCAGCGUGACGUGUGGUCAUGAGGAUCACCCG | 189 nM | 156 nM |  |  |  |
| ACAUGAGGAUCACCCAUGUGCCGUCUUGAUACCAGACCCGAAGUAGUCCCUUGGCAGCAACUACGUGACGGUCGCGCAUGUGUAG |  |  | 19.8 nM | 28.7 nM |  |
| ACAUGAGGAUCACCCAUGUUCCUCAUUGAUACCAGUGAAUUUAGACGCCCUUGGCAGCGAGUUUUUGAAGAAGAAGUUUUUUUUU |  |  | 545 nM | 1080 nM |  |
| ACAUGAGGAUCACCCAUGUUCCUCAUUGAUACCAGUGAAUUUAGACGCCCUUGGCAGCGAGUUUUUUAAGAAGAAGUUUUUUUUU |  |  | 421 nM | 1110 nM |  |
| ACAUGAGGAUCACCCAUGUUCCUCGCCGAUACCAGUGAAGAAUUACGCCCUUGGCAGCGGAAUGAGUGUUUUGGAGAUGAGGUAC |  |  | 62.4 nM | 107 nM |  |
| ACAUGAGGAUCACCCAUGUUCCUCUUUGAUACCAGUGAGUUGUUUCGCCCUUGGCAGCGAGUUUUUUUUUUUUUGUUUUGUUUGG |  |  | 274 nM | 390 nM |  |
| ACAUGUCUUAUAGAUACCAGACAGGACAUGAGGAUCACCCAUGUAAUGUAUACAUGCAGAGUCCCUUGGCAGCUAAGGUCAUAGA | 77.6 nM | 66.3 nM |  |  |  |
| ACCAUGUAAUCAGAUACCAGACAUCUUUUAAAUCAUAUUACAUGAGGAUCACCCAUGUUGGUCCCUUGGCAGCUGAAAUAUUUCA | 356 nM | 109 nM |  |  |  |
| ACGACGCAUAGUGAUACCAGUAGAACAUGAGGAUCACCCAUGUCUGUGGCGCUCCGCCUCUGCCCUUGGCAGCACUAUGCGUCAG | 12.4 nM | 18.6 nM |  |  |  |
| AGACAUGAGGAUCACCCAUGUAGCAUGGAUACCAGAUGUAGAUUAGUCCCUUGGCAGCUGUGGUAAAGUGAUGCAUUGCUCCUAG |  |  | 49.2 nM | 47.4 nM |  |
| AGACAUGAGGAUCACCCAUGUAGCAUGGAUACCAGAUGUAGAUUUAUCCCUUGGCAGCUGUGGUAAAGUGAUGCAUUGCUCCUAG |  |  | 37.8 nM | 42.2 nM |  |
| AGACAUGUAAGAUAAUUGACUUUUACAGAUACCAGACUGUCUAAUGUCCCUUGGCAGCUGCAUUACAUGAGGAUCACCCAUGUUA |  |  | 19.2 nM | 17.9 nM |  |
| AGCACAUGAGGAUCACCCAUGUGAGGUGAUACCAGUGAGAAGAAGCACCCUUGGCAGCACUUGGGUACAUGAGGAUCACCCAUGU |  |  | 58.9 nM | 169 nM |  |
| AGCGACAUGCAUGAUACCAGCUACAUGAGGAUCACCCAUGUACGUCAGUAAUGACUGUGUAGCCCUUGGCAGCAUAGAGCAUGUA |  |  | 17.5 nM | 44.5 nM |  |
| AGUAAUCUAACAGAUACCAGACGGUAUAUAACAUGAGGAUCACCCAUGUCUUGGGUGUACGUCCCUUGGCAGCUGAAAAUGAUAA | 567 nM | 383 nM |  |  |  |
| AGUACACGAACUGAUACCAGCCGGACAUGAGGAUCACCCAUGUCCUACCUCUGUUCGGUUGGCCCUUGGCAGCAGUUCGUGUACA | 81.6 nM | 121 nM |  |  |  |
| AUAUUAGACCUGGAUACCAGCGACAUGAGGAUCACCCAUGUAUGUGCAUCUGCCAUGAUAUGCCCUUGGCAGCCACCGAGGUCGU |  |  | 11.4 nM | 19.1 nM |  |
| AUUGCGAGUGAGUCGUGUAACGAUUCAGAUACCAGGCAUUUCGUUGUCCCUUGGCAGCUGUCUUACAUGAGGAUCACCCAUGUUA |  |  | 52.3 nM | 106 nM |  |
| CCCAACAGUGAUGCCGGUGUUGGUGGUGAUACCAGCGUCUUAUGGCGCCCUUGGCAGCACCAACAUGAGGAUCACCCAUGUGAAA | 55.2 nM | 409 nM |  |  |  |

| Sequence | apparent Kd (MS2 coat protein [1]; [3]) | apparent Kd (MS2 coat protein [1]; [4]) | apparent Kd (MS2 coat protein [1]; [5]) | apparent Kd (MS2 coat protein [1]; [6]) | also measured |
| --- | --- | --- | --- | --- | --- |
| CCUAGCACACAUGAUACCAGCGACAUGAGGAUCACCCAUGUACGGCGUGUAUCGCAAGGUUGCCCUUGGCAGCAUGAUAGUGCUG |  |  | 14.4 nM | 182 nM |  |
| CGGUUUGUGAUGGAUACCAGCAGAGAAAACGUUUAUCCUAACAUGAGGAUCACCCAUGUAUGCCCUUGGCAGCUGUUGUGGGCUG |  |  | 44.7 nM | 45.6 nM |  |
| CUCUGGUGCUGAGUGAGUGUCGUGACUGAUACCAGAUGCCUUUACAUCCCUUGGCAGCAGUACAUGAGGAUCACCCAUGUAUUCC |  |  | 22.1 nM | 182 nM |  |
| CUCUUCCGGAAGGAUACCAGCUACAUGAGGAUCACCCAUGUAGGAGCGGGUUUCUAAUGUAGCCCUUGGCAGCCUUAGCCCGUCG |  |  | 17.6 nM | 60.7 nM |  |
| CUUGUCGUAACUGAUACCAGUGUACUGACAUGAGGAUCACCCAUGUUGGGUUUUGUUGUACACCCUUGGCAGCAGAAUCGAUAAG |  |  | 73.8 nM | 121 nM |  |
| GAAACGUAGGUGGAGCGGUGAAAUGGCGAUACCAGCGUGGAAACAUGCCCUUGGCAGCGUUAGAACAUGAGGAUCACCCAUGUUU |  |  | 13.3 nM | 58.2 nM |  |
| GAAAGAUGAGGCGGCAGUACCGAUGUCGAUACCAGCAUGAACAAAUGCCCUUGGCAGCGACAUGAGGAUCACCCAUGUAUCUGCG |  |  | 11.3 nM | 127 nM |  |
| GAGCUGAUGUAGAGCCUUUAGUUCUGAGAUACCAGUACAGAAAUGUACCCUUGGCAGCUCAGCUUUACAUGAGGAUCACCCAUGU |  |  | 19 nM | 23.7 nM |  |
| GAUAGUUGAUGGGAUACCAGCCUACACAUGAGGAUCACCCAUGUGAUUCGUGUACGACUGGGCCCUUGGCAGCCCAUAUUGUGUA | 107 nM | 55.1 nM |  |  |  |
| GAUCUUGCGGGCGCCCGCAAGGUUGCGGAUACCAGCGAGAUUAAUCGCCCUUGGCAGCCGAACAUGAGGAUCACCCAUGUCGGAC | 9.62 nM | 15.3 nM |  |  |  |
| GAUGAACAUACUGAUACCAGUGUACUGACAUGAGGAUCACCCAUGUUGGGUUUUGUUGUACACCCUUGGCAGCAGAAUGUUUAUC |  |  | 72.2 nM | 78.9 nM |  |
| GAUGAACUAUUUGAUACCAGACUACAUGAGGAUCACCCAUGUGAGUUUCCUCCUCUGCCAGUCCCUUGGCAGCAAAUAGUUUAUC |  |  | 56.5 nM | 148 nM |  |
| GCUGGGUGCGCAAGGACCUGGCGUUGCGAUACCAGCACGGUAACGUGCCCUUGGCAGCGCACAUGAGGAUCACCCAUGUGGUGCG |  |  | 24.6 nM | 329 nM |  |
| GGUAGCAGGACUGAUACCAGUCCAGCGAAUCAUACGACGCAACAUGAGGAUCACCCAUGUGACCCUUGGCAGCAGUCUGCUACCG | 25.4 nM | 12.8 nM |  |  |  |
| GUAUGGAAACAUACUAGGGUAUCGUGAGAUACCAGUACAGAAAUGUACCCUUGGCAGCUCGCGCAUACAUGAGGAUCACCCAUGU |  |  | 18.8 nM | 29.3 nM |  |
| GUUAUAUUAAUUGAUACCAGCGAGAAAACAUGAGGAUCACCCAUGUUCGCCCAUGUUAAGCGCCCUUGGCAGCAAUUUUAUUAGC |  |  | 30.6 nM | 91.6 nM |  |
| UAAAACAUGAGGAUCACCCAUGUAAAUGAUACCAGAGUGAUGAUCCUCCCUUGGCAGCAUAACGCUGAUUGAUUACAAUCAGCGA | 95.9 nM | 267 nM |  |  |  |
| UAAAACAUGAGGAUCACCCAUGUAAUUGAUACCAGAGUGAUGAUCCUCCCUUGGCAGCAAAUAACGCAUUGGAAACAAUGCGAAA | 56.4 nM | 189 nM |  |  |  |
| UAUAUAUGGAUGGAUACCAGCAGAGAAAACGUUUAUCCUAACAUGAGGAUCACCCAUGUAUGCCCUUGGCAGCUGUUUAUAUAUA |  |  | 26.6 nM | 29.1 nM |  |
| UAUAUUGUGAUGGAUACCAGCAGAGAAAACGUUUAUCCUAACAUGAGGAUCACCCAUGUAUGCCCUUGGCAGCUGUUGUGAUAUA |  |  | 71.4 nM | 46.9 nM |  |
| UUAGUAACCACAGGAUAUGCGGACGGGUGAAGGGCAGAAGGGUGGGAGUGCACAUGAGGAUCACCCAUGUAACACGCCAUAUUU |  |  |  |  | apparent Kd (MS2 coat protein [2]; designed as: ON switch for flavin mononucleotide, no ligand): 17.7 nM; apparent Kd (MS2 coat protein [2]; ligand present: flavin mononucleotide, designed as: ON switch for flavin mononucleotide): 8.65 nM |
| UUAUGUGACGAGGAUAUGAAAAGGAGUGGUGAAUCAGAAGGCGUAACAUGAGGAUCACCCAUGUCAGUGGGCCU |  |  |  |  | apparent Kd (MS2 coat protein [2]; [7]): 49.6 nM; apparent Kd (MS2 coat protein [2]; [8]): 71.3 nM |
| UUCACGGGCACGGCCGCCACUAACCAACAUGAGGAUCACCCAUGUGUAUUGGACGACCUCUUUGCUAGGACCGGGUGUAUGGUUC |  |  |  |  | apparent Kd (MS2 coat protein [2]; designed as: OFF switch for tryptophan, no ligand): 24.8 nM; apparent Kd (MS2 coat protein [2]; ligand present: tryptophan, designed as: OFF switch for tryptophan): 30.5 nM |
| UUGAACAUGAGGAUCACCCAUGUGGAUGAUACCAGCUAAAACAUAAGCCCUUGGCAGCAUUAAAAUGAAAUAUCGAAAAGGAAAG |  |  |  |  | apparent Kd (MS2 coat protein [2]; [3]): 143 nM; apparent Kd (MS2 coat protein [2]; [4]): 54.9 nM |
| UUUAUACAUGAGGAUCACCCAUGUGAGGAUAUAAAGGCGGACACUGCUGUCGAUCGCUUUAGAAGGCACUGGAU |  |  |  |  | apparent Kd (MS2 coat protein [2]; [7]): 15.8 nM; apparent Kd (MS2 coat protein [2]; [8]): 20 nM |

From the EternaBench riboswitch data
